Results: article PMC3269097 (Journal of Medicinal Chemistry, 2011)

Columns and labels:
GluN1a/GluN2D NMDAR [1] = target: GluN1a/GluN2D NMDAR (Rattus norvegicus, UniProt Q62645); assay type: cell-based
GluN1a/GluN2A NMDAR [2] = target: GluN1a/GluN2A NMDAR (Rattus norvegicus, UniProt P35439+Q00959); assay type: cell-based
GluN1a/GluN2B NMDAR [3] = target: GluN1a/GluN2B NMDAR (Rattus norvegicus, UniProt P35439+Q00960); assay type: cell-based
GluN1a/GluN2C NMDAR = GluN1a/GluN2C NMDAR (Rattus norvegicus, UniProt P35439+Q00961); assay type: cell-based
Chain of GluN1a/GluN2C NMDAR (Q00961 20-1237, other chains not shown): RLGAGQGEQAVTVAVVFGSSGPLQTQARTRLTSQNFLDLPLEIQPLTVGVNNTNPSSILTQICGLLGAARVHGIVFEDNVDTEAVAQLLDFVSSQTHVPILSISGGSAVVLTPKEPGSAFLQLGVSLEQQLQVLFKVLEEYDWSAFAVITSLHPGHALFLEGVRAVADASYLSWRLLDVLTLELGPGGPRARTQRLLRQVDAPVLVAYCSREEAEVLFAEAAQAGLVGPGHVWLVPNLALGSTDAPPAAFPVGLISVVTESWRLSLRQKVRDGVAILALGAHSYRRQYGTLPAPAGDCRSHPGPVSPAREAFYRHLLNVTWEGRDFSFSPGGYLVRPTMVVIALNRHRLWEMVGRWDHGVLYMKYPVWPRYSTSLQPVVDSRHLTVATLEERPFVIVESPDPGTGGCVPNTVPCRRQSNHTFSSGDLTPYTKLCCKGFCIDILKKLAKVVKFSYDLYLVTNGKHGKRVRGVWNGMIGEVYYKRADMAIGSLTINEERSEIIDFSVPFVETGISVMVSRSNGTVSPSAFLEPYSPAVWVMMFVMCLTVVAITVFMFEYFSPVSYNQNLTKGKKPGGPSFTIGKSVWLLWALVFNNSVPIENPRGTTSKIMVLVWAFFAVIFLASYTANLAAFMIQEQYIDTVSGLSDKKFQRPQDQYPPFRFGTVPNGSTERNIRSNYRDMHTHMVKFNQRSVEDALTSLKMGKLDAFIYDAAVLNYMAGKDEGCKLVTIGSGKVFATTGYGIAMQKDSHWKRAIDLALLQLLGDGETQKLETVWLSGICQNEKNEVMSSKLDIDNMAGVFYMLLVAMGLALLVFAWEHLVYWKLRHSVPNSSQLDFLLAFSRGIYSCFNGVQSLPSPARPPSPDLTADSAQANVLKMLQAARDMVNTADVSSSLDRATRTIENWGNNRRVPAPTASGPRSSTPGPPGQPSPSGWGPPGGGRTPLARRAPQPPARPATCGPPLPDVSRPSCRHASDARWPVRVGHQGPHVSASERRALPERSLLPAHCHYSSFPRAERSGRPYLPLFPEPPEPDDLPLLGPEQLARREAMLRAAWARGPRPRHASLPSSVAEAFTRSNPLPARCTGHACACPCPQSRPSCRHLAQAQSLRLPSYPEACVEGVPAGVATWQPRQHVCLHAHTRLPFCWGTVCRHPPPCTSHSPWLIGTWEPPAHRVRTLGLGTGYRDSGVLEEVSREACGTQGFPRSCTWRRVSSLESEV

GluN1a/GluN2D NMDAR [4] = target: GluN1a/GluN2D NMDAR (Rattus norvegicus, UniProt P35439+Q62645); assay type: cell-based
human GluK1 [5] = target: T1, human GluK1 (Homo sapiens, UniProt P39086); assay type: cell-based; settings: from KB values
T1 sequence (P39086 31-905 isoform P39086-2 limits assumed): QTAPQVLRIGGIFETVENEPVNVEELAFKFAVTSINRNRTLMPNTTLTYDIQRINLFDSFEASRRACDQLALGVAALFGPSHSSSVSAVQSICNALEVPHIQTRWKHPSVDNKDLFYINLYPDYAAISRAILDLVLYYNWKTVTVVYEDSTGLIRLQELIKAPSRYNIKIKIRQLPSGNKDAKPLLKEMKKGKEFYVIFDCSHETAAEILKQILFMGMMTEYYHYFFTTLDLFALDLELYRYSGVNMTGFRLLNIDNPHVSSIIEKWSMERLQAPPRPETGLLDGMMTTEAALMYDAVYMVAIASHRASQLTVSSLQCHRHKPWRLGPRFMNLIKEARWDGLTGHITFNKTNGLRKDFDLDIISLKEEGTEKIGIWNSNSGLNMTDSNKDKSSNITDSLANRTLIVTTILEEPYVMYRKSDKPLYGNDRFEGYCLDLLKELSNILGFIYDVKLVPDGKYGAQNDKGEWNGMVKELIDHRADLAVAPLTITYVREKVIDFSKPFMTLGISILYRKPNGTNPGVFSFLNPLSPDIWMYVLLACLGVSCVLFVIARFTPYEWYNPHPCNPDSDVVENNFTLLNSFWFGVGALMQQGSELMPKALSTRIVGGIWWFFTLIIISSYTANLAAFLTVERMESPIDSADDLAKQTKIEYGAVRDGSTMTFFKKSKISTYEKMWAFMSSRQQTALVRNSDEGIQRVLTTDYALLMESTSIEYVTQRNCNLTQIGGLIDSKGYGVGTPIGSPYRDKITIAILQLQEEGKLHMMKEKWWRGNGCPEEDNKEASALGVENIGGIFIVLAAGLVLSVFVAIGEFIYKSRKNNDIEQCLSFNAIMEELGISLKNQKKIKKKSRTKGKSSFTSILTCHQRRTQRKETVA

human GluK2 = human GluK2 (Homo sapiens, UniProt Q13002); assay type: cell-based; settings: tested at a concentration of 100 μM
Chain of human GluK2 (Q13002 32-908): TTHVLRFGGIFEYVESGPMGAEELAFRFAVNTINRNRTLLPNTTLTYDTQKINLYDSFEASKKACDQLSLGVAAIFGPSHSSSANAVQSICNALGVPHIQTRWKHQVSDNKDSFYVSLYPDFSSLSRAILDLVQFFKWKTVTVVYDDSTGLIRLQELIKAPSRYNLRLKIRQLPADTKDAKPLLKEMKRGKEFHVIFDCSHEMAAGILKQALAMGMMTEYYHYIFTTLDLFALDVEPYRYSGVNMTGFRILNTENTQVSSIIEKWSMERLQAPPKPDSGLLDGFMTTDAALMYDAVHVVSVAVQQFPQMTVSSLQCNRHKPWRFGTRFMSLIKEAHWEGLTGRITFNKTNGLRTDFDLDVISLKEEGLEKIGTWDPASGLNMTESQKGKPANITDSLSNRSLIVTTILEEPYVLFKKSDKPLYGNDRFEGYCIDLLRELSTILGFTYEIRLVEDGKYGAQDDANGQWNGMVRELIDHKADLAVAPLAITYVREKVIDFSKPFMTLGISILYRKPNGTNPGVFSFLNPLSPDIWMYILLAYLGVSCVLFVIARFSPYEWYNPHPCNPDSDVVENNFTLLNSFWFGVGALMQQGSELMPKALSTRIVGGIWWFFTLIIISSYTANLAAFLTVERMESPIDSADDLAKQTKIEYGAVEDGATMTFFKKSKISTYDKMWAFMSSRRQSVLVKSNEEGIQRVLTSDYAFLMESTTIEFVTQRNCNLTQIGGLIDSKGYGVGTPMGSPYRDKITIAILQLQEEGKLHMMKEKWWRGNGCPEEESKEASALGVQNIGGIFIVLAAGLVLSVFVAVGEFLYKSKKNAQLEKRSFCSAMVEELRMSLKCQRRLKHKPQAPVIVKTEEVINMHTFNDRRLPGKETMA
Method in brief: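 HEK293 cells stably expressing homomeric human GluK2(Q), passaged no more than 20 times. Ca2+ influx read by fluorescence plate reader with concanavalin A present. Test compound is added over a range of concentrations, then L-glutamate plus antagonist (final glutamate 10 μM). Curves are fitted with slope fixed at 1 and top/bottom fixed at 100%/0% inhibition. KB is derived from IC50 by Cheng-Prusoff.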

AMPARs = settings: competition binding assays; ref [5c]; cited from earlier work
GluN1a/GluN2A NMDAR [6] = target: GluN1a/GluN2A NMDAR (Rattus norvegicus, UniProt Q00959); assay type: cell-based; settings: at a concentration of 100 μM
GluN1a/GluN2B NMDAR [7] = target: GluN1a/GluN2B NMDAR (Rattus norvegicus, UniProt Q00960); assay type: cell-based; settings: at a concentration of 100 μM
Solubility observations = assay type: physicochemical; settings: for water solubility: at higher concentrations
human GluK1 [8] = target: T1, human GluK1; experiment: Electrophysiological assay; assay type: cell-based; settings: electrophysiological assays
Method in brief: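 Whole-cell patch clamp at −70 mV on HEK293 cells stably expressing homomeric human GluK1 or GluK3. Cells are bathed in HBS pH 7.4 at 20°C and lifted into a piezo-driven theta tube. 30 mM glutamate is applied for 100 ms every 20 s. Antagonist is added to both barrels for about 2 min, giving 5 concentrations per cell, each averaged over 6 sweeps. IC50 values are reported with 95% confidence intervals.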

native AMPARs = assay type: cell-based, rat; settings: 100 μM, n=4
Method in brief: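 Field EPSPs in transverse rat hippocampal slices (400 μm), perfused at 29°C. Mossy fibers stimulated via the dentate granule cell layer every 60 s. Responses averaged every 2 min and measured as 20–80% slope. Test compound at 100 μM perfused for 30 min. Results expressed as % of control slope, mean ± s.e.m., n=4, compared by Student's t test.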

wildtype (WT) GluK3 = wildtype (WT) GluK3 (Homo sapiens, UniProt Q13003); experiment: [3H]kainate competition binding to wildtype GluK3 membranes; settings: 18i 100 μM, 300 μM, 1 mM; 20 nM [3H]kainate
Method in brief: (§1)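 Filtration binding on human GluK3a membranes. Wildtype comes from stably transfected HEK293 (hygromycin); the A660S mutant is transiently PEI-transfected for 48 h. Membranes are prepared by hypotonic sonication and washed in 50 mM Tris-citrate pH 7.4. Assay uses 20 nM [3H]kainate, with 1 mM kainate defining non-specific binding. Test compound at 100 μM, 300 μM and 1 mM; three experiments in triplicate.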

[9] = target: GluK3 A660S mutant receptor (Homo sapiens, UniProt Q13003, A691S); experiment: [3H]kainate competition binding to GluK3 A660S mutant membranes; settings: 18i 100 μM, 300 μM, 1 mM; 20 nM [3H]kainate; compared with wild type
Method in brief: as §1

[10] = tested on: male Wistar rats with partial saphenous nerve ligation injury (PSNI); experiment: Nociceptive behaviour in rats, partial saphenous nerve ligation injury; assay type: in vivo, rat
Method in brief: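 Male Wistar rats (~250 g) habituated to testing, tested before saphenous nerve injury. Test compound or vehicle given i.p. (n=5/group), testing starts 15 min later. Von Frey hairs applied to the plantar hindpaw (≤5 s, five times per paw, both paws); thresholds taken from stimulus-response curves. Radiant-heat withdrawal latency is the mean of three stimulations per paw.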

Chain of GluN1a/GluN2B NMDAR (Rattus norvegicus, UniProt P35439+Q00960) (Q00960 27-1482, other chains not shown): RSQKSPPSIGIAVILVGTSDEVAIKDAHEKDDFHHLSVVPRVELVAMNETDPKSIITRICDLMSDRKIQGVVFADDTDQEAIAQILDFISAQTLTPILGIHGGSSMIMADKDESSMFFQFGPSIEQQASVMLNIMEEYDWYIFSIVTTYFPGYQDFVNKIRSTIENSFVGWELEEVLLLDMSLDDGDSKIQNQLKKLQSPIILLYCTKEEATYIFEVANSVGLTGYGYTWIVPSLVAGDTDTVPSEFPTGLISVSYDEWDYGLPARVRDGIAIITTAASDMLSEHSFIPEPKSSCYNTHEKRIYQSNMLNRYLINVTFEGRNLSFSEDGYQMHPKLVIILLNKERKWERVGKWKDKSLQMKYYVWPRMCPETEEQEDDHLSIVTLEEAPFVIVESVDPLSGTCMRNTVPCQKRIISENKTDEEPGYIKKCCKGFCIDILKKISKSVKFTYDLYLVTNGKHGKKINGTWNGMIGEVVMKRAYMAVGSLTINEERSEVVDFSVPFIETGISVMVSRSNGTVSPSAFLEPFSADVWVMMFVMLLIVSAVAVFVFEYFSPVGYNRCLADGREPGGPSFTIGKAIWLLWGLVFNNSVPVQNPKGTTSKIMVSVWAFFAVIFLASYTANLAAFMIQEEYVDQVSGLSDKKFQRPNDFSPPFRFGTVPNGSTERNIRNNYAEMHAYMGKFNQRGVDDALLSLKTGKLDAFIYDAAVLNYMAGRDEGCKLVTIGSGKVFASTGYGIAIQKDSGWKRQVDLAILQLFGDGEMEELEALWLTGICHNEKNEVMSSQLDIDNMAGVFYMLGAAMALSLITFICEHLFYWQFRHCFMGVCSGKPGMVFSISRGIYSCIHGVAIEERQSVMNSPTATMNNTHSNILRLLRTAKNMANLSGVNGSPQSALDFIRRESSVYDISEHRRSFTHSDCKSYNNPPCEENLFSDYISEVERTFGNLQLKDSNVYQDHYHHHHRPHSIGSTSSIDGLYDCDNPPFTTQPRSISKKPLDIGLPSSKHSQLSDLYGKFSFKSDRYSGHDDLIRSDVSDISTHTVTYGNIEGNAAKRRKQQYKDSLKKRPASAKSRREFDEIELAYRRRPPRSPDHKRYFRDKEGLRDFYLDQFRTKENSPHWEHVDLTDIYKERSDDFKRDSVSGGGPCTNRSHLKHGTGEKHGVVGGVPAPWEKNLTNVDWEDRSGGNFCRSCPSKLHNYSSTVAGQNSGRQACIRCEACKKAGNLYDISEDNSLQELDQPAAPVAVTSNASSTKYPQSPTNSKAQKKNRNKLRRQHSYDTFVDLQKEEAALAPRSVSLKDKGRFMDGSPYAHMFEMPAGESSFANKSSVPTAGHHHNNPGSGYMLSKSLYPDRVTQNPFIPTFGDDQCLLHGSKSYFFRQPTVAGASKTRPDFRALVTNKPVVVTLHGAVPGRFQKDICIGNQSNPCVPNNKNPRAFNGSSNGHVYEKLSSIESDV

SMILES: O=C(O)C1NCCN(C(=O)c2ccc3c(ccc4ccccc43)c2)C1C(=O)O (single isomer, unassigned; (+)) [(+)-4, (+)-1-(Phenanthrene-2-carbonyl)piperazine-2,3-dicarboxylic acid]
- fold lower affinity for GluN2D than the (−)-4 isomer (GluN1a/GluN2D NMDAR [1]): 50 fold

SMILES: O=C(O)[C@H]1NCCN(C(=O)c2ccc(CCc3ccccc3)cc2)[C@H]1C(=O)O [Compound 21]
- IC50 (GluN1a/GluN2A NMDAR [2]): > 100 µM
- IC50 (GluN1a/GluN2B NMDAR [3]): > 100 µM
- IC50 (GluN1a/GluN2C NMDAR): > 100 µM
- IC50 (GluN1a/GluN2D NMDAR [4]): > 100 µM
- antagonism of GluN2D (GluN1a/GluN2D NMDAR [1]; at a concentration of 100 μM): ~ 10%
- fold lower affinity for GluK1 compared to 34b (human GluK1 [5]): approximately 2 fold
- fold lower affinity for GluK1 compared to (±)-4 (human GluK1 [5]): 9 fold

SMILES: O=C(O)[C@H]1NCCN(C(=O)c2ccc(/N=N/c3ccccc3)cc2)[C@H]1C(=O)O [Compound 18l]
- GluK2 antagonist activity (human GluK2): no GluK2 antagonist activity
- inhibition of [3H]AMPA binding (AMPARs): only very weak inhibitors

SMILES: O=C(O)[C@@H]1NCCN(C(=O)c2ccc3c(ccc4ccccc43)c2)[C@H]1C(=O)O [Compound 34d]
- fold lower affinity for GluK1 compared to (±)-4 (human GluK1 [5]): 8 fold

SMILES: O=C(O)[C@H]1NCCN(C(=O)c2ccc3cc(Br)c4ccccc4c3c2)[C@H]1C(=O)O (relative stereo) [Compound 18h, (2R*,3S*)-1-(9-Bromophenanthrene-3-carbonyl)piperazine-2,3-dicarboxylic acid]
- inhibition of [3H]AMPA binding (AMPARs): only very weak inhibitors

SMILES: O=C(O)[C@H]1NCCN(C(=O)c2ccc3ccc4ccccc4c3c2)[C@H]1C(=O)O [Compound 5]
- selectivity for GluN2D versus GluK1 (GluN1a/GluN2D NMDAR [1]; GluN2D Ki versus GluK1 KB): around 10 fold
- GluK2 antagonist activity (human GluK2): no GluK2 antagonist activity
- inhibition of [3H]AMPA binding (AMPARs): only very weak inhibitors

SMILES: O=C(O)[C@H]1NCCN(C(=O)c2ccc3cc(-c4ccccc4)ccc3c2)[C@H]1C(=O)O (relative stereo) [Compound 18d, (2R*,3S*)-1-(6-Phenylnaphthalene-2-carbonyl)piperazine-2,3-dicarboxylic acid]
- IC50 (GluN1a/GluN2A NMDAR [2]): > 100 µM
- antagonism of GluN2A (GluN1a/GluN2A NMDAR [6]): 30–37%
- IC50 (GluN1a/GluN2B NMDAR [3]): > 100 µM
- antagonism of GluN2B (GluN1a/GluN2B NMDAR [7]): 30–37%
- GluK2 antagonist activity (human GluK2): no GluK2 antagonist activity
- solubility in electrophysiological recording buffer (Solubility observations; 300 μM, room temperature, visible light scattering): insoluble at high concentrations
- water solubility (Solubility observations): poor water solubility

SMILES: O=C(O)[C@H]1NCCN(C(=O)c2ccc3c(ccc4cc(Br)ccc43)c2)[C@H]1C(=O)O [Compound 34e]
- GluK2 antagonist activity (human GluK2): no GluK2 antagonist activity

SMILES: O=C(O)[C@H]1NCCN(Cc2ccc3c(ccc4ccccc43)c2)[C@H]1C(=O)O [Compound 34f]
- fold lower affinity for GluK1 compared to (±)-4 (human GluK1 [5]): 5 fold

SMILES: O=C(O)[C@@H]1[C@H](C(=O)O)NCCN1C(=O)c1ccc2c(ccc3ccccc32)c1 [(−)-4, (−)-1-(Phenanthrene-2-carbonyl)piperazine-2,3-dicarboxylic acid]
- fold higher affinity for GluK1 than the (+)-4 enantiomer (human GluK1 [5]): 27 fold
- GluK2 antagonist activity (human GluK2): no GluK2 antagonist activity

SMILES: O=C(O)C1NCCN(C(=O)c2ccc3c(ccc4ccccc43)c2)C1C(=O)O (stereo not drawn) [(±)-4]
- GluK2 antagonist activity (human GluK2): no GluK2 antagonist activity

SMILES: O=C(O)c1ccc2cc(C(=O)N3CCN[C@H](C(=O)O)[C@@H]3C(=O)O)ccc2c1 [Compound 19]
- IC50 (GluN1a/GluN2A NMDAR [2]): > 100 µM
- IC50 (GluN1a/GluN2B NMDAR [3]): > 100 µM
- IC50 (GluN1a/GluN2C NMDAR): > 100 µM
- IC50 (GluN1a/GluN2D NMDAR [4]): > 100 µM

SMILES: O=C(O)[C@H]1NCCN(C(=O)c2ccc3cc(I)ccc3c2)[C@H]1C(=O)O (relative stereo) [Compound 18c, (2R*,3S*)-1-(6-Iodonaphthalene-2-carbonyl)piperazine-2,3-dicarboxylic acid]
- GluK2 antagonist activity (human GluK2): no GluK2 antagonist activity

SMILES: O=C(O)[C@H]1NCCN(C(=O)c2ccc(C#Cc3ccccc3)cc2)[C@H]1C(=O)O [Compound 18k]
- GluK2 antagonist activity (human GluK2): no GluK2 antagonist activity
- inhibition of [3H]AMPA binding (AMPARs): only very weak inhibitors

SMILES: O=C(O)c1ccc(-c2ccc(C(=O)N3CCN[C@H](C(=O)O)[C@@H]3C(=O)O)cc2)cc1 [Compound 20]
- IC50 (GluN1a/GluN2B NMDAR [3]): > 100 µM
- IC50 (GluN1a/GluN2C NMDAR): > 100 µM
- fold lower affinity for GluK1 compared to 34b (human GluK1 [5]): 5 fold
- water solubility (Solubility observations): poor water solubility

SMILES: O=C(O)[C@H]1NCCN(C(=O)c2ccc(-c3ccccc3)cc2)[C@H]1C(=O)O [Compound 34b]
- GluK2 antagonist activity (human GluK2): no GluK2 antagonist activity

SMILES: O=C(O)[C@H]1NCCN(C(=O)c2ccc3cc(I)c4ccccc4c3c2)[C@H]1C(=O)O (relative stereo) [Compound 18i, (2R*,3S*)-1-(9-Iodophenanthrene-3-carbonyl)piperazine-2,3-dicarboxylic acid]
- fold higher affinity for GluK1 compared to 18c (human GluK1 [5]): 1.7 fold
- fold lower IC50 for GluK1 versus GluK3 (human GluK1 [8]): > 100 fold
- AMPAR mediated fEPSP response in the presence of compound, % of slope (native AMPARs; 30 min perfusion, control 100 ± 2%, mean ± s.e.m.): 99 ± 2%
- antagonist activity on AMPAR mediated EPSPs in CA3 region of the hippocampus (native AMPARs): no antagonist activity
- inhibition of [3H]kainate binding to wild type GluK3 (wildtype (WT) GluK3): low binding affinity
- inhibition of [3H]kainate binding to A660S point mutant of GluK3 [9]: more potently inhibited
- thermal withdrawal latency to radiant heat ([10]; 30 mg/kg i.p., acute, day 7 after PSNI, n=5 per group): increased thermal withdrawal latency in these animals above baseline values
- mechanical withdrawal threshold (mechanical allodynia) ([10]; 30 mg/kg i.p., acute, day 7 after PSNI, versus vehicle, n=5 per group): completely reversed the drop in mechanical withdrawal threshold
- antinociceptive effects in normal animals ([10]; normal animals before nerve injury (not shown)): exerted antinociceptive effects

SMILES: O=C(O)[C@H]1NCCN(C(=O)c2ccc3c(c2)CCc2ccccc2-3)[C@H]1C(=O)O [Compound 34g]
- GluK2 antagonist activity (human GluK2): no GluK2 antagonist activity
